{"source": "PubChem BioAssay AID1235", "about": "(PCMD, 2008)", "note": "In all, about 62,000 compounds went through this assay and about 50 (0.08%) were called active. What follows is part of a selection rich in actives, with near analogues and random picks from the rest. A number with no mark means an inactive call.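 How the source made its calls: active means inhibition above 30% in each of the two pooled mixtures holding the compound, so the lower value exceeds 30%; inactive means the rest.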", "data": [{"assay": "alternative complement pathway inhibitors, primary screen, biochemical, ELISA, human serum, orthogonally pooled compounds (AID 1235);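 further: 0% = serum in Mg-EGTA without compound and 100% = EDTA serum blank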", "conditions": "LPS-coated ELISA, C3 deposition, tested in compound mixtures, at 5 µM, hits give high values", "method_in_brief": "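Test system: human serum complement alternative pathway, C3 deposition onto LPS / Medium: Mg2+-EGTA GVB++ buffer containing human serum at 1:15 dilution / Probe or stimulus: Plate-bound LPS / Times: 1 h at 37 °C / Signal: ELISA with HRP anti-human C3 antibody, TMB substrate, absorbance 450 nm / Measure: percent inhibition / Repeats: two pool placements per compound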", "values": [{"smiles": "O=C(CC1Nc2ccccc2NC1=O)Nc1ccccc1", "note": "(stereo not given)", "inhibition": "-0.205%"}, {"smiles": "CCCCCn1c(SCCC(C)C)nc2c1c(=O)[nH]c(=O)n2C", "inhibition": "4.81%"}, {"smiles": "Cc1ccc(C)c(N2CCN(C(=O)CCc3nc4ccccc4[nH]3)CC2)c1", "inhibition": "18.5%"}, {"smiles": "Cc1ccn2cc(-c3nonc3C)cc2c1", "inhibition": "17.2%"}, {"smiles": "COCCNC(=O)Cn1cc2c(n1)CCCCC2", "inhibition": "3.37%"}, {"smiles": "COc1ccccc1-c1cc(C(=O)NCCCn2ccnc2)no1", "inhibition": "1.27%"}, {"smiles": "CC12CCC(C(=O)N3CCN(c4ncccn4)CC3)(c3nc4ccccc4nc31)C2(C)C", "note": "(stereo not given)", "inhibition": "20.7%"}, {"smiles": "CCn1cc(C(=O)NCc2ccc(OC)cc2OC)c(=O)c2ccc(C)nc21", "inhibition": "-3.58%"}, {"smiles": "CCOC(=O)C(CCOc1cccc(CC)c1)C(=O)OCC", "inhibition": "9.83%"}, {"smiles": "O=C(O)C1CC(=O)N(Cc2cccnc2)C1", "note": "(stereo not given)", "inhibition": "15.1%"}, {"smiles": "CCOC(=O)Cn1c(=O)oc2cc(S(=O)(=O)NCC3CCCO3)ccc21", "note": "(stereo not given)", "inhibition": "15%"}, {"smiles": "CCOc1ccc(CNC(=O)C2CC(=O)N(C3CCCC3)C2)cc1OC", "note": "(stereo not given)", "inhibition": "18.4%"}, {"smiles": "Clc1ccc(CSc2nnc([C@@H]3CCCN3)o2)cc1", "inhibition": "13.7%"}, {"smiles": "Cc1ccc(-c2nnn(CC(=O)N(CCO)C(C(=O)NC(C)(C)C)c3ccncc3)n2)cc1", "note": "(stereo not given)", "inhibition": "9.36%"}, {"smiles": "COc1ccc(N(Cc2cc3cc(OC)ccc3[nH]c2=O)S(C)(=O)=O)cc1", "inhibition": "-2.02%"}, {"smiles": "O=C(Cn1nc(Cc2cccnc2)c2ccccc2c1=O)NCC1COc2ccccc2O1", "note": "(stereo not given)", "inhibition": "15.7%"}, {"smiles": "COc1ccc(NC(=O)CCNC(=O)Cn2ccc3ccccc3c2=O)c(OC)c1", "inhibition": "29.1%"}, {"smiles": "CCOC(=O)C1CCN(C(=O)C2CCN(S(=O)(=O)c3c(C)noc3C)CC2)CC1", "inhibition": "-18.4%"}, {"smiles": "COCCn1nnnc1C(c1ccccc1Cl)N1CCN(c2ccccc2OC)CC1", "note": "(stereo not given)", "inhibition": "9.52%"}, {"smiles": "CCOC(=O)c1oc2ccccc2c1NC(=O)c1cccs1", "inhibition": "0.31%"}, {"smiles": "C=CCN1C(=O)C(O)(CC(=O)c2ccc(Cl)cc2)c2ccccc21", "note": "(stereo not given)", "inhibition": "8.76%"}, {"smiles": "CCNC(=O)N1CCNC(=O)C1CC(=O)Nc1ccc(C(=O)OCC)cc1", "note": "(stereo not given)", "inhibition": "-0.745%"}, {"smiles": "CNC(=O)CSc1nnc(CCc2ccccc2)n1-c1ccccc1", "inhibition": "5.29%"}, {"smiles": "CCOC(=O)C1(C(F)(F)F)N=C(N(C)C)OC(N(C)C)=N1", "inhibition": "23.1%"}, {"smiles": "O=C(NCc1cccnc1)c1cn(-c2ccccc2)nc1-c1cccs1", "inhibition": "0.865%"}, {"smiles": "O=C(NCCCN1CCN(c2ccccc2F)CC1)C1CCC(=O)N1C1CCCCC1", "note": "(stereo not given)", "inhibition": "1.73%"}, {"smiles": "N#C/C=C\\Oc1ccc(Cl)cc1N", "inhibition": "-1.31%"}, {"smiles": "COc1ccc(CC(=O)Nc2c3c(nn2-c2cccc(Cl)c2)CS(=O)C3)cc1", "note": "(stereo not given)", "inhibition": "11.2%"}, {"smiles": "COc1ccccc1CNC(=O)C1CCN(S(C)(=O)=O)CC1", "inhibition": "35.9% (active)"}, {"smiles": "COc1ccc(CCNC(=O)c2ccco2)cc1", "inhibition": "3.87%"}, {"smiles": "COc1ccc(OC)c(S(=O)(=O)Nc2ccccc2F)c1", "inhibition": "6.16%"}, {"smiles": "Cc1nc(Nc2ccc3c(c2)OCCO3)c2nnn(Cc3ccccc3Cl)c2n1", "inhibition": "1.64%"}, {"smiles": "O=C(CCCN1C(=O)C2C3C=CC(C3)C2C1=O)N1CCN(c2ccccc2)CC1", "note": "(stereo not given)", "inhibition": "11.5%"}, {"smiles": "COC(=O)[C@H](C)NC(=O)Nc1ccc(OC(F)(F)F)cc1", "inhibition": "4.04%"}, {"smiles": "O=C(C1CCN(CC2CCCCC2)CC1)N1CCCC1", "inhibition": "4.05%"}, {"smiles": "O=C(CC(NCCN1CCOCC1)C(=O)O)Nc1cccc(Cl)c1", "note": "(stereo not given)", "inhibition": "-2.21%"}, {"smiles": "Cc1cc2c(=O)n(C)c(SCC(=O)c3cc4ccccc4o3)nc2s1", "inhibition": "3.24%"}, {"smiles": "COC(=O)c1ccc(N(CC(=O)NC2CCCC2)C(=O)CNC(=O)c2ccco2)cc1", "inhibition": "13.6%"}, {"smiles": "COc1ccccc1CNC(=O)C1CCN(c2nc3ccccc3o2)CC1", "inhibition": "-3.35%"}, {"smiles": "CCCCn1c(SCc2ncc(-c3ccccc3)o2)nc2cc(S(N)(=O)=O)ccc21", "inhibition": "20.9%"}, {"smiles": "Cc1cc(C)c(C#N)c(SCS(=O)c2ccc(C(C)(C)C)cc2)n1", "note": "(stereo not given)", "inhibition": "4.51%"}, {"smiles": "Cc1c(C(=O)N2CC(C)OC(C)C2)sc2nc(-c3ccccc3)cn12", "note": "(stereo not given)", "inhibition": "11%"}, {"smiles": "O=C(CCOc1ccccc1)NCc1ccccc1", "inhibition": "12.9%"}, {"smiles": "O=C(c1cccc2ccccc12)N1CCN(c2ccccc2F)CC1", "inhibition": "18.4%"}, {"smiles": "CSCCC(NC(=O)C1CCC(C)CC1)C(=O)NCc1ccco1", "note": "(stereo not given)", "inhibition": "11.6%"}, {"smiles": "Cc1ccc(C2CC(c3cccc(Br)c3)n3nc(N)nc3N2)cc1", "note": "(stereo not given)", "inhibition": "11.6%"}, {"smiles": "CCCS(=O)(=O)N1CCCC(C(=O)N2CCN(c3ccccc3)CC2)C1", "note": "(stereo not given)", "inhibition": "4.18%"}, {"smiles": "COc1cc(Cl)c(C)cc1NC(=O)CSc1nnc(-c2ccco2)n1CC(C)C", "inhibition": "10.7%"}, {"smiles": "O=C(C(Cc1ccccc1)n1cccc1)N1CCN(C2CCCCC2)CC1", "note": "(stereo not given)", "inhibition": "14.7%"}, {"smiles": "CCCOc1ccccc1-c1nc(SCCC(=O)O)n[nH]1", "inhibition": "24%"}, {"smiles": "COc1ccc(-c2nc3n(c2Br)CCC3)cc1", "inhibition": "7.42%"}, {"smiles": "COC(=O)c1oc2ccc(Br)cc2c1NC(C)=O", "inhibition": "11.8%"}, {"smiles": "c1c2c(cc3sc(N4CCCCC4)nc13)OCCO2", "inhibition": "-3.86%"}, {"smiles": "COc1ccc(-c2noc(-c3cccc(OC)c3OC)n2)cc1OC", "inhibition": "21.6%"}, {"smiles": "Cc1ccc(NC(=O)CCNS(=O)(=O)c2ccc3c(c2)oc(=O)n3C)cc1C", "inhibition": "15.7%"}, {"smiles": "CC(=O)NC(Cc1ccc(F)cc1)C(=O)O", "note": "(stereo not given)", "inhibition": "10.5%"}, {"smiles": "O=C(CSc1nc2ccccc2[nH]1)c1cccs1", "inhibition": "12.6%"}, {"smiles": "FC(F)(F)c1nnc2sc(-c3ccco3)nn12", "inhibition": "7.12%"}, {"smiles": "CCCSc1nc2c(c(=O)n(C)c(=O)n2C)n1Cc1ccc(C)cc1", "inhibition": "-3.43%"}, {"smiles": "C/C(=N\\O)C1(C)N(O)C(C)(C)C(c2ccc(Br)cc2)=[N+]1[O-]", "note": "(stereo not given)", "inhibition": "0.945%"}]}]}
